Screens from PubChem BioAssay.
Calb FLC = C. albicans growth inhibition with fluconazole, primary screen, CaCi-2 strain, Alamar Blue fluorescence. AID 1979, 2009. 300,000 tested, 0.57% active. growth inhibition, % (test concentration not listed). C. albicans CaCi-2 (fluconazole-resistant clinical isolate) + fluconazole, 48 h;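 active = growth inhibition above about 58% in most replicates, limit read from the data, passing the limit was not always enough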;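 note: all wells also contain fluconazole at 8 µg/ml as a sub-toxic cotreatment; 0% = median of DMSO wells and 100% = median of geldanamycin control wells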
SKKanGAS inh = S. pyogenes SKKanGAS growth inhibitors in kanamycin, primary screen, streptokinase expression inhibitor project, SKKanGAS strain, BacTiter-Glo luminescence | 6 h | inhibition, % at 7.5 µM | 300,000 tested, 1.3% active | AID 1662, 2009;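 active = mean replicate score, as percent of positive control median, at least 50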;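 note: strain carries kanamycin resistance gene driven by streptokinase promoter and grows in 40 µg/ml kanamycin; loss of luminescence reflects streptokinase promoter inhibition or plain growth inhibition; 0% = median of DMSO wells and 100% = positive control at its reference dose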
Mdm2 MdmX PPI = inhibitors of human Mdm2-MdmX association, primary screen, cell-based, luminescence, split luciferase, SaOS-2, uHTS. Protein Mdm4 (Homo sapiens) + E3 ubiquitin-protein ligase Mdm2 (Homo sapiens), …. SaOS-2 split-luciferase Mdm2/MdmX complementation. inhibition, % at 8 µM. 330,000 tested, 3% active. AID 485346, 2010;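 active = inhibition of at least 50% at 8 µM in the primary screen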
CSC inhib = cancer stem cell viability inhibitors, primary screen, luminescence. cancer stem cell-like cells viability. inhibition, % at 7.5 µM. 300,000 tested, 1.1% active; in the data active = inhibition above about 75%; tested in HMLE shEcad cells
T cruzi repl = inhibitors of intracellular T. cruzi growth, primary screen, luminescence, NIH3T3 host cells | T. cruzi beta-gal in NIH3T3, 90 h | inhibition, % (test concentration not listed) | 300,000 tested, 1.4% active | AID 1885, 2009;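 active = mean inhibition across valid replicates above about 55%, limit read from the data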;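 note: signal also drops with host cell toxicity which is not excluded here; 0% = plate median of DMSO wells and 100% = zero luminescence signal; higher percent means less beta-gal luminescence so fewer parasites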
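System – NIH/3T3 host cells with β-galactosidase reporter T. cruzi · Doses – single 50 nL compound addition per well in DMSO · Reagent – 5000 T. cruzi trypomastigotes/well · Medium – Low-serum DMEM with 2% FBS · Timing – ≥90 h infection period, 3 h prior cell attachment · Evaluation – parasite load inhibition, % · Technique – GalScreen luminescence, 60 min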
Beta cell apopt = inhibitors of cytokine-induced beta cell apoptosis, primary screen, luminescence; INS-1E cytokine-induced death, ATP luminescence, 48 h; percent of positive-control rescue, neutral wells zero; AID 435005, 2010; protection from apoptosis, % (test concentration not listed); 300,000 tested, 0.8% active;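 active = Every replicate reaches about 75%, or at least half do and their mean reaches it too, limit read from the data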;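 note: 0% = cytokine-treated negative control wells and 100% = positive control rescue; higher means more ATP so stronger rescue from cytokine killing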
Mdm2-MdmX conf = Mdm2-MdmX complex disruptors, retested hits, confirmation, luminescence, single concentration; shares compounds with Mdm2 MdmX PPI; inhibition, % at 8 µM; 10,000 tested, 55% active; Mdm2-MdmX binding, luminescent assay; in the data active = inhibition above about 40%
FLuc counter = full-length luciferase signal inhibition, confirmation, counter-screen for Mdm2/MdmX interaction inhibitor project, cell-based, single concentration, SaOS-2; shares compounds with Mdm2 MdmX PPI; SaOS-2 full-length luciferase counterscreen, luminescence; inhibition, % at 8 µM; 6,200 tested, 77% active;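 active = mean inhibition at 8 µM reaching about 37%, which flags the compound as non-specific, limit read from the data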;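 note: p53-null SaOS-2 cells with luciferase driven by a doxycycline-inducible promoter; compound on cells about two nights before reading with doxycycline added after day one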
Active calls of the source: *; ? = inconclusive; . = no result given. This is a sample that favours compounds with a hit; in the whole collection about 5.7% have one here.

SMILES | Calb FLC | SKKanGAS inh | Mdm2 MdmX PPI | CSC inhib | T cruzi repl | Beta cell apopt | Mdm2-MdmX conf | others
COc1cccc(-c2sc3ccccc3c2-c2ccc(OCCN3CCCCC3)cc2)c1 | . | . | 95.0* | 104.2* | . | 27.8 | 28.4
CCOc1ccc(NC(=O)COc2ccc(C(=O)NCC3CCCO3)cc2OC)cc1 (configuration not stated) | . | . | -12.4 | . | . | 4.4 | .
COc1ccc(C)c2sc(N(CCN(C)C)C(=O)/C=C/c3cccs3)nc12 | -21.2 | 4.2 | 64.9* | -34.4 | 4.0 | 6.8 | 27.0
CC1CCCCN1S(=O)(=O)c1ccc(C(=O)N(CCCN(C)C)c2nc3ccc(Br)cc3s2)cc1 (configuration not stated) | -2.3 | 15.4 | 76.8* | 23.4 | 25.9 | 3.5 | 33.0 | FLuc counter=60.8*
O=C(COC(=O)c1cccc(Br)c1)NCc1ccco1 | . | . | 8.9 | -21.8 | . | -4.7 | .
COc1ccc(N2CCN(C(=O)Cn3cnc4c(cnn4-c4ccc(C)cc4)c3=O)CC2)cc1 | 9.4 | -2.2 | 61.2* | -28.5 | -6.2 | -4.8 | -6.8
O=C(CCCC(=O)Nc1cccc(Br)c1)N/N=C/c1cc([N+](=O)[O-])ccc1O | 7.0 | 99.2* | 74.2* | -6.5 | 1.5 | 12.9 | 34.9
O=c1[nH]c(CCl)nc2cc(-c3ccc(F)cc3)sc12 | 3.7 | 10.3 | 94.3* | 24.5 | -20.1 | 17.5 | 14.0
Cc1ccc(C(=O)Cc2nc3ccccc3[nH]2)cc1 | 15.8 | 5.2 | -29.3 | 15.2 | 4.9 | -5.2 | .
O=C(O)c1cc2c(N3CCC(Cc4ccccc4)CC3)ncnc2s1 | ? | 37.8 | 16.7 | 2.5 | -5.0 | -5.7 | .
COc1ccc(-c2csc(N(CCCN(C)C)C(=O)c3ccccc3Cl)n2)cc1 | 11.5 | -17.3 | 71.4* | 24.5 | 49.9 | 7.3 | 49.0* | FLuc counter=84.2*
COc1ccccc1NC(=O)CCNS(=O)(=O)c1ccc2c(c1)CCN2C(C)=O | 7.0 | 4.5 | 9.0 | -17.3 | -9.6 | -1.1 | .
COc1ccc(C(=O)c2c(-c3ccc(OC)cc3)oc3ccccc23)cc1 | . | . | 9.3 | -2.1 | . | 0.4 | .
Brc1cc(Br)c2ncnc(N3CCCCC3)c2c1 | -10.0 | 10.9 | 88.7* | 83.6* | 1.7 | 13.2 | 63.9* | FLuc counter=27.7
CC1(C)Cc2c(c(-c3ccco3)nc3sc4c(NCCCO)ncnc4c23)CO1 | 15.7 | -1.3 | 20.6 | 8.3 | 19.7 | -8.6 | .
COc1ccc(-c2nc(CS(=O)CC(=O)NC(C)CCc3ccccc3)c(C)o2)cc1OC (configuration not stated) | 3.4 | 11.6 | 23.1 | 2.3 | -4.8 | -7.9 | .
COC(=O)c1ccc(NC(=O)c2nc(S(=O)(=O)Cc3cccc(C)c3)ncc2Cl)cc1 | 0.2 | 104.3* | 76.4* | 110.0* | -8.7 | 75.2* | 90.8* | FLuc counter=51.8*
COc1ccc(C)cc1NC(=O)CN1C(=O)COc2ccc(C)cc21 | 4.6 | -5.9 | 23.2 | -6.5 | -0.3 | -6.6 | .
COc1ccc(-c2cc(C(=O)N3CCN(c4ccccc4O)CC3)c3ccccc3n2)cc1OC | 3.2 | 39.4 | 65.1* | 14.7 | 2.9 | 1.3 | 35.4
